The nature of test [1]: Her2 expression decrease, cell viability multiplex – SKBR3 breast tumor cells, AlphaScreen, ATP viability, primary screen (AID 461).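 As to Her2 level: lower value means less Her2 protein in the cells.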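 As to viability: percent of carrier control wells set as 100% viability.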 The settings on record: SKBR3 Her2 protein level, 18-24 h, measured here: SKBR3 viability, ATP luminescence, at 10 µM. (Alpha assays give light when donor and acceptor beads are brought close together.)
For test [2], the target named is Receptor tyrosine-protein kinase erbB-2 (Homo sapiens) (UniProt P04626). Described as above. The settings on record: 18-24 h, at 10 µM, stronger effect = lower value.
Receptor tyrosine-protein kinase erbB-2 (Homo sapiens), sequence (P04626 whole entry, looked up): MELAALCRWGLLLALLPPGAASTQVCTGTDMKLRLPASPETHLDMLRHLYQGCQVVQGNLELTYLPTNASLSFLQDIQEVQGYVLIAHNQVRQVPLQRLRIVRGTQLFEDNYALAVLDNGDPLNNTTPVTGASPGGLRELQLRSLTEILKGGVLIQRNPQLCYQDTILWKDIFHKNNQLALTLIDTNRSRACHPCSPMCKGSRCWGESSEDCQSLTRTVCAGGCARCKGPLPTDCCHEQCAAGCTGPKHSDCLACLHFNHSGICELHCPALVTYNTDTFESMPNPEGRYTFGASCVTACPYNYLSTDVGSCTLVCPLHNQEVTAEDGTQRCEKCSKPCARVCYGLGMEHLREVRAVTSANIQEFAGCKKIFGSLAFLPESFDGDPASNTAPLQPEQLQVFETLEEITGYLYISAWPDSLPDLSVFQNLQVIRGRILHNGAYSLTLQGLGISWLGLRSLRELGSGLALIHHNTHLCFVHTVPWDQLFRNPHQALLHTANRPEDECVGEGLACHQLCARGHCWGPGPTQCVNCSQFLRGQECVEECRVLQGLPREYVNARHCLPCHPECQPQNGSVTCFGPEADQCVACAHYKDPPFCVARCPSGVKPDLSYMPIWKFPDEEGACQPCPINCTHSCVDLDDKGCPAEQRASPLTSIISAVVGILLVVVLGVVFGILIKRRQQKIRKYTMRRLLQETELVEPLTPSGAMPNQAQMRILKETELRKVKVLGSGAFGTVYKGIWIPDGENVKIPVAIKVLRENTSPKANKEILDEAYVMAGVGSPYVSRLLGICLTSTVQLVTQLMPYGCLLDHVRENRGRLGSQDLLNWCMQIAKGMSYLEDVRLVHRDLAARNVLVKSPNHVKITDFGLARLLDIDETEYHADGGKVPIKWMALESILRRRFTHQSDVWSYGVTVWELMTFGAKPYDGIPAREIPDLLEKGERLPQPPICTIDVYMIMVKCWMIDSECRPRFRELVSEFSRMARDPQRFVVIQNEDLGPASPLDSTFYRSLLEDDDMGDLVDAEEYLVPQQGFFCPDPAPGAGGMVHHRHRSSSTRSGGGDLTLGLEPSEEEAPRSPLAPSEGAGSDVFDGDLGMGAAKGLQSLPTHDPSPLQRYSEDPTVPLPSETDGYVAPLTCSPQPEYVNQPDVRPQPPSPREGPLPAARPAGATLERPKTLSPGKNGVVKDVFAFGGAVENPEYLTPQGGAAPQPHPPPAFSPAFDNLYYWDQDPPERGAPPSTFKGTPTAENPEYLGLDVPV
Test [3] is described as follows: reduced viability of SK-BR-3 breast cancer cells – cell-based, 24 h, human, pilot screen (AID 572;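 active = viability at or below 10% of carrier control in both of two separate runs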;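 also: compound exposure lasted between 18 and 24 h rather than exactly 24 h; 100% = carrier-treated control wells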). The settings on record: SK-BR-3 viability, CellTiter-Glo luminescence, at 10 µM, stronger effect = lower value. For orientation: ATP-based viability assays read luminescence as a measure of living cells.
A short description of test [4]: HUVEC growth inhibition – cell-based, human, primary screen (AID 575;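 active = viability at or below 30% in both replicate assays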;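 also: 100% = median of untreated cell wells with 0.1% DMSO on each plate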). The settings on record: HUVEC proliferation, CellTiter-Glo luminescence, 72 h; at 10 µM; stronger effect = lower value. The gist of the method:
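System – primary HUVEC, no more than 12 passages · Medium – Low-serum (2% FBS) EBM, supplemented · Times – 72 h exposure, 37 °C, 5% CO2, 30 min RT equilibration · Measured by – luminescent ATP assay · Read-out – % viability relative to median vehicle-well signal on each plate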

Test [5] is described as follows: H69AR cell proliferation blockers – human, duplicate replicates, primary screen (AID 580;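 active = viability at or under a set limit in both replicates, limit being median viability minus 3 SD, cut at about 48% in these data, passing the limit was not always enough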;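 also: 100% = mean luminescence of untreated wells and 0% = no signal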). Particulars: H69AR lung tumor cells viability, ATP luminescence, 72 h; at 10 µM; stronger effect = lower value.
Test [6] in a line: MRP1 drug-resistance reversers in H69AR cells – cell-based, doxorubicin co-treatment, pilot screen (AID 601;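 active = viability loss from added drug above about 55%, and viability with drug at most 40%, in both replicates, limit read from the data, passing the limit was not always enough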). Particulars: CellTiter-Glo, 72 h, at 10 µM; for differential viability (reversal): stronger effect = higher value.
A short description of test [7]: yeast transport mutant growth inhibition pilot in 384-well plates, post-Golgi transport modulator project (AID 636; in the data active = inhibition above about 31%). The settings on record: absorbance 615 nm, about 18 h, stronger effect = higher value.
A short description of test [8]: growth suppression of yeast trafficking mutant, preliminary HTS, modulators of trafficking downstream of Golgi apparatus project, 1536-format plate, OD 615 nm (AID 637; in the data active = inhibition above about 30%). Particulars: yeast transport mutant growth, absorbance 615 nm, 18 h; stronger effect = higher value.
The mark [9] stands for this setting: H69AR cells + 2 uM doxorubicin, measured here: viability with 2 uM doxorubicin, stronger effect = lower value.
[10] abbreviates: H69AR cells, compound alone cytotoxicity.

Calls of active or inactive are those of the source.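 The calls were made as follows, unless noted: active = Her2 level under about 52% in both replicate screens, with viability over 70% of control (limit read from the data); inconclusive = Her2 under the limit in one screen only, or viability under 70%; inactive = Her2 level above the set limit.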

Take `CCN(CC)C(=O)C1CCCN(Cc2ccc(N(C)C)cc2)C1` (stereo not given): the viability in test [1] is 90.5%; in test [3] it was 90.5% (inactive); in test [4], 100% (inactive); in test [5], 89.5% (inactive); in test [6] (setting [9]) it was 93%; in test [6] (setting [10]) it was 89.5%. In test [2], the Her2 level was 96.5% (inactive). Moreover, in test [6] (H69AR cells + 2 uM doxorubicin), the differential viability (reversal) is -3.46% (inactive). In addition, the inhibition in test [7] is -1.82% (inactive); in test [8], -4.75% (inactive).
On to `O=C(NCC1CCCO1)c1ccccc1-c1nc(-c2ccc(Cl)cc2)no1` (stereo not given), for which the viability in test [1] was 78.5%; in test [3] it was 78.5% (inactive); in test [4] it was 76% (inactive); in test [5], 95.1% (inactive); in test [6] (setting [9]) it was 88.1%; in test [6] (setting [10]) it was 95.1%. The Her2 level in test [2] was 87.5% (inactive). Also, the differential viability (reversal) in test [6] (H69AR cells + 2 uM doxorubicin) was 6.99% (inactive). The inhibition in test [7] is -5.68% (inactive); in test [8], 1.8% (inactive).
Regarding `Cc1ccc(-c2nnn(CC(=O)N(Cc3ccco3)C(C(=O)NC(C)(C)C)c3cccs3)n2)o1` (stereo not given), the viability in test [1] was 119%; in test [3], 119% (inactive); in test [4] it was 89.1% (inactive); in test [5], 95.9% (inactive); in test [6] (setting [9]), 89.8%; in test [6] (setting [10]), 95.9%. The Her2 level in test [2] was 81% (inactive). In addition, the differential viability (reversal) in test [6] (H69AR cells + 2 uM doxorubicin) is 6.13% (inactive). Moreover, the inhibition is 0.4% (inactive) in test [7] and -4.1% (inactive) in test [8].
As for `COc1cc(NC(=O)c2cc(CC(C)C)on2)c(OC)cc1Cl`, the viability in test [1] was 92%; in test [3], 92% (inactive); in test [4], 105% (inactive); in test [5] it was 88.9% (inactive); in test [6] (setting [9]) it was 92.2%; in test [6] (setting [10]) it was 88.9%. Moreover, the Her2 level in test [2] is 102% (inactive). The differential viability (reversal) in test [6] (H69AR cells + 2 uM doxorubicin) is -3.37% (inactive). Moreover, the inhibition in test [7] was 1.15% (inactive); in test [8], -5.33% (inactive).
Consider `O=C(CN1C(=O)CCSc2ccccc21)Nc1ccccc1`, for which the viability in test [1] is 113%; in test [3] it was 113% (inactive); in test [4] it was 111% (inactive); in test [5], 104% (inactive); in test [6] (setting [9]) it was 88.2%; in test [6] (setting [10]), 104%. For the same molecule, the Her2 level in test [2] was 94% (inactive). Also, the differential viability (reversal) in test [6] (H69AR cells + 2 uM doxorubicin) is 15.9% (inactive). Also, the results for the inhibition in test [7] and in test [8] were -7.67% (inactive) and -7.78% (inactive), respectively.
On to `CCCCSc1nc2c(cnn2-c2ccc(Cl)cc2)c(=O)[nH]1`, for which the viability is 93% in test [1]; 93% (inactive) in test [3]; 85.5% (inactive) in test [4]; 75.1% (inactive) in test [5]; 72.1% in test [6] (setting [9]); 75.1% in test [6] (setting [10]). Moreover, the Her2 level in test [2] was 83.5% (inactive). Moreover, the differential viability (reversal) in test [6] (H69AR cells + 2 uM doxorubicin) was 2.96% (inactive). For the same molecule, the inhibition in test [7] is -4.93% (inactive); in test [8], 7.38% (inactive).
For the molecule `CCC(C)(C(=O)NC1CCCC1)N(C(=O)c1cnccn1)c1c(C)n(C)n(-c2ccccc2)c1=O` (stereo not given), the viability in test [1] was 97%; in test [3] it was 97% (inactive); in test [4], 94.4% (inactive); in test [5], 91.4% (inactive); in test [6] (setting [9]), 91.2%; in test [6] (setting [10]), 91.4%. Also, the Her2 level in test [2] is 124% (inactive). The differential viability (reversal) in test [6] (H69AR cells + 2 uM doxorubicin) was 0.145% (inactive). The inhibition in test [7] is 2.34% (inactive); in test [8], -7.38% (inactive).
Take `CC1(C)CC(=O)C(C(=O)CCCCC(=O)C2C(=O)CC(C)(C)CC2=O)C(=O)C1`: the viability in test [1] is 99.5%; in test [3], 99.5% (inactive); in test [4], 98.4% (inactive); in test [5], 95.1% (inactive); in test [6] (setting [9]), 88.2%; in test [6] (setting [10]), 95.1%. Also, in test [2], the Her2 level was 158% (inactive). In addition, the differential viability (reversal) in test [6] (H69AR cells + 2 uM doxorubicin) is 6.97% (inactive). Also, the inhibition in test [7] was 0.53% (inactive); in test [8], -0.5% (inactive).
As to `COc1ccc(NC(=O)C(C)NS(=O)(=O)c2ccccc2)cc1Cl` (stereo not given), the viability in test [1] is 92%; in test [3] it was 92% (inactive); in test [4], 98.4% (inactive); in test [5], 97.7% (inactive); in test [6] (setting [9]) it was 91%; in test [6] (setting [10]), 97.7%. The Her2 level in test [2] is 99% (inactive). The differential viability (reversal) in test [6] (H69AR cells + 2 uM doxorubicin) was 6.73% (inactive). Also, the figures for the inhibition in test [7] and in test [8] were -3.87% (inactive) and -6.19% (inactive), respectively.
For the molecule `CCOC(=O)C(CCc1nnc(N)s1)C(=O)OCC`, the viability is 87.5% in test [1]; 87.5% (inactive) in test [3]; 110% (inactive) in test [4]; 108% (inactive) in test [5]; 95.2% in test [6] (setting [9]); 108% in test [6] (setting [10]). The Her2 level in test [2] is 89% (inactive). Further, the differential viability (reversal) in test [6] (H69AR cells + 2 uM doxorubicin) is 12.8% (inactive). The inhibition in test [7] was -4.53% (inactive); in test [8], -0.48% (inactive).
Take `COc1ccc(C(CNC(=O)c2ccc(OCC3CCCO3)cc2)N2CCOCC2)cc1` (stereo not given): the viability in test [1] was 90%; in test [3] it was 90% (inactive); in test [4] it was 82.9% (inactive); in test [5] it was 105% (inactive); in test [6] (setting [9]) it was 90.7%; in test [6] (setting [10]) it was 105%. Further, the Her2 level in test [2] is 93.5% (inactive). The differential viability (reversal) in test [6] (H69AR cells + 2 uM doxorubicin) was 13.8% (inactive). Also, the inhibition in test [7] is -1.33% (inactive); in test [8], -2.42% (inactive).
As for `O=C(COC(=O)C1=COCCO1)Nc1ccccc1Oc1ccccc1`, the viability in test [1] is 113%; in test [3], 113% (inactive); in test [4], 97.8% (inactive); in test [5] it was 93.8% (inactive); in test [6] (setting [9]), 88.3%; in test [6] (setting [10]) it was 93.8%. Besides, the Her2 level in test [2] is 95% (inactive). Besides, the differential viability (reversal) in test [6] (H69AR cells + 2 uM doxorubicin) was 5.48% (inactive). Also, the inhibition in test [7] is -7.37% (inactive); in test [8] it was -1.64% (inactive).
With `Cc1noc(C)c1S(=O)(=O)N1CCC(C(=O)N2CCN(Cc3ccc4c(c3)OCO4)CC2)CC1`, the viability in test [1] was 94%; in test [3], 94% (inactive); in test [4] it was 99% (inactive); in test [5], 91.9% (inactive); in test [6] (setting [9]), 98.6%; in test [6] (setting [10]), 91.9%. The Her2 level in test [2] was 92.5% (inactive). In addition, in test [6] (H69AR cells + 2 uM doxorubicin), the differential viability (reversal) is -6.75% (inactive). The inhibition in test [7] is -1.45% (inactive); in test [8], -0.63% (inactive).
Turning to `O=C(Cn1nnc(-c2ccccc2)n1)Nc1ccccc1N1CCOCC1`, the viability in test [1] was 99.5%; in test [3], 99.5% (inactive); in test [4], 110% (inactive); in test [5], 93.3% (inactive); in test [6] (setting [9]), 92.5%; in test [6] (setting [10]), 93.3%. Besides, the Her2 level in test [2] was 98% (inactive). In addition, in test [6] (H69AR cells + 2 uM doxorubicin), the differential viability (reversal) was 0.8% (inactive). The values for the inhibition in test [7] and in test [8] were -7.2% (inactive) and 0.66% (inactive), respectively.

Broadly, the viability is a read-out of living cells in per cent, often relative to untreated cells. The term inhibition denotes the change of the read-out against control, counted positive when it falls.

The values are drawn from PubChem BioAssay.
